Results gathered from unrelated publications.
Compare with care: the assays were run in different laboratories. pIC50, pKd, pKi: −log10 of the molar value.
DDB1: DNA damage-binding protein 1 (DDB1, Homo sapiens, UniProt Q16531)
Maoa: Amine oxidase [flavin-containing] A (Maoa, Mus musculus, UniProt Q64133)
EPHX2: Bifunctional epoxide hydrolase 2 (EPHX2, Homo sapiens, UniProt P34913)

`CC[C@H](C)[C@H](NC(=O)[C@H](CCCCN)NC(=O)[C@@H](NC(=O)[C@H](CCCNC(=N)N)NC(=O)[C@H](CCC(=O)O)NC(=O)[C@H](CC(C)C)NC(=O)[C@H](CCC(N)=O)NC(=O)[C@H](CCCCN)NC(=O)[C@H](CC(C)C)NC(=O)[C@@H](NC(=O)[C@H](Cc1c[nH]cn1)NC(=O)[C@H](CCC(=O)O)NC(=O)[C@@H](N)CCCNC(=N)N)C(C)C)C(C)C)C(=O)N[C@@H](CO)C(=O)NCC(=O)N[C@@H](CCC(N)=O)C(=O)N[C@@H](CC(C)C)C(=O)N[C@@H](CO)C(=O)N1CCC[C@H]1C(=O)N[C@@H](CCCNC(=N)N)C(=O)N[C@@H](CC(C)C)C(=O)N[C@@H](Cc1ccccc1)C(=O)N[C@@H](CCCNC(=N)N)C(=O)N[C@@H](CCCCN)C(=O)N[C@@H](CC(C)C)C(=O)N1CCC[C@H]1C(=O)N1CCC[C@H]1C(=O)N[C@@H](CCCNC(=N)N)C(=O)N[C@H](C(=O)N[C@@H](CS)C(=O)N[C@H](C(=O)N[C@@H](CO)C(=O)O)C(C)C)C(C)C` gave a pIC50 of 7.24 (DDB1; cell-free assay, FP; pH 7.5).
For `COC(=O)c1cc(N(C)C(=O)c2ccn3ncc(-c4ccc(C(=O)O)cc4)c3c2)ccc1Cl`, the pIC50 was less than 4.52 (Proto-oncogene tyrosine-protein kinase receptor Ret (RET, Homo sapiens, UniProt P07949); enzyme activity, inhibitor).
`C#CCN(C)CCCOc1ccc(Cl)cc1Cl` has a pIC50 of 7.35 (Maoa; enzyme activity, inhibitor, fluorescence).
The pKd of `O=C(C=Cc1ccccc1)Nc1cc(-c2ccnc(N3CCC(O)CC3)c2)ccn1` is reported as 5.79 (Estrogen receptor beta (ESR2, Homo sapiens, UniProt Q92731); binding, SPR).
The pIC50 of `Cc1ccc(F)c(CNS(=O)(=O)c2cccc3cccnc23)c1` is reported as 5.56 (Maoa; enzyme activity, inhibitor, fluorescence).
The pKi of `CC[C@H](C)[C@@H]1NC(=O)[C@H](CC(=O)O)NC(=O)[C@H]([C@@H](C)O)NC(=O)[C@@H]2CSSC[C@@H]3NC(=O)[C@H](CC(C)C)NC(=O)[C@H](CC(N)=O)NC(=O)[C@H](CC(C)C)NC(=O)[C@H](CCCNC(=N)N)NC(=O)[C@H](Cc4ccc(O)cc4)NC(=O)[C@H](CCCCN)NC(=O)[C@H](CCSC)NC(=O)[C@H](CO)NC(=O)[C@H]([C@@H](C)O)NC(=O)[C@H](CCCNC(=N)N)NC(=O)[C@H](CSSC[C@H](NC(=O)[C@H]([C@@H](C)O)NC(=O)[C@H](CCCCN)NC(=O)[C@H](CCCNC(=N)N)NC3=O)C(=O)NCC(=O)N[C@@H](CO)C(=O)N[C@H](C(=O)O)CSSC[C@H](NC(=O)[C@@H](NC(=O)[C@@H](N)CCCNC(=N)N)[C@@H](C)O)C(=O)N[C@@H](CCCCN)C(=O)N[C@@H](CC(=O)O)C(=O)N[C@@H](CC(C)C)C(=O)N[C@@H]([C@@H](C)CC)C(=O)N3CCC[C@H]3C(=O)N[C@@H](C(C)C)C(=O)N[C@@H](CO)C(=O)N[C@@H](CCC(=O)O)C(=O)N2)NC(=O)[C@H](CCCNC(=N)N)NC1=O` is reported as 8.60 (Potassium voltage-gated channel subfamily A member 2 (KCNA2, Homo sapiens, UniProt P16389); ion current, inhibitor, two-electrode voltage clamp; oocytes).
`C[S+]([O-])CCCN=C=S` (stereo not shown) has a pIC50 of 4.69 (EPHX2; enzyme activity, inhibitor, fluorescence).
For `CC[C@H](C)[C@H](NC(=O)[C@H](CO)NC(=O)[C@H](CCC(N)=O)NC(=O)CNC(=O)[C@H](CC(C)C)NC(=O)[C@H](CO)NC(=O)[C@H](CO)NC(=O)[C@H](CCCCN)NC(=O)[C@H](Cc1ccc(O)cc1)NC(=O)[C@@H](NC(=O)[C@H](Cc1ccc(O)cc1)NC(=O)[C@H](Cc1c[nH]cn1)NC(=O)[C@H](CC(C)C)NC(=O)[C@@H](NC(=O)[C@H](CO)NC(=O)[C@@H](NC(=O)[C@H](CCC(N)=O)NC(=O)CN)[C@@H](C)O)[C@@H](C)CC)[C@@H](C)CC)C(=O)N[C@@H](Cc1c[nH]cn1)C(=O)N[C@@H](C)C(=O)N[C@@H](CCC(N)=O)C(=O)N[C@@H](CC(C)C)C(=O)N[C@@H](CCCNC(=N)N)C(=O)N[C@@H](CCC(N)=O)C(=O)N[C@@H](CS)C(=O)N[C@@H](CC(C)C)C(=O)NCC(=O)NCC(=O)NCC(=O)NCC(=O)O`, the pIC50 was 6.06 (DDB1; cell-free assay, FP; pH 7.5).
The pIC50 of `S=C=NCCc1ccccc1` is reported as 5.12 (EPHX2; enzyme activity, inhibitor, fluorescence).
For `CNC(=O)c1ccc(-c2cnn3ccc(C(=O)N(C)c4ccc(Cl)c(C(=O)O)c4)cc23)cc1`, the pIC50 was less than 4.52 (Tyrosine-protein kinase JAK2 (JAK2, Homo sapiens, UniProt O60674); enzyme activity, inhibitor).
